Tests used:
[1] = Cytotoxicity against human BCBL1 cells after 7 days by Cell-Titer Glo assay; format: cell-based
Outline: (§1)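 Uninfected Akata, BCBL1, HSB-2 or MOLT-3 cells incubated with compound for seven days under the matching antiviral-assay conditions. CellTiter-Glo added and luminescence read. CC50 is the concentration reducing cell number by 50%.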

Human betaherpesvirus 5 = test: Antiviral activity against HCMV infected in human HFF cells assessed as reduction in cytopathic effect after 8 days by plaque reduction assay; format: functional, organism-based; details: Human betaherpesvirus 5, HFF, 192 h
Outline: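 HFF monolayers seeded 2 days ahead and infected with AD169 at about 30 plaques per well, with 1 h adsorption. Compound was then added in MEM with 2% FBS, L-glutamine, penicillin, gentamycin and pooled human gamma globulin. After 8 days, neutral red stain and plaque counts by stereomicroscope. EC50 interpolated. Duplicate wells.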

[2] = Antiviral activity against HHV-6B infected in human Molt3 cells assessed as reduction in viral DNA after 7 days by hybridization assay; format: functional, cell-based, Human herpesvirus 6B; details: Human betaherpesvirus 6B, MOLT-3, 168 h
Outline: (§2)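 Compound serially diluted in medium. Uninfected HSB-2 cells were infected with HHV-6A (GS)-infected HSB-2 cells, and Molt-3 cells with HHV-6B (Z29)-infected Molt-3 cells. Incubation 7 days at 37 °C. Lysis in 4.5 M NaCl/1.2 M NaOH, then transfer to nylon membrane. Viral DNA quantified by digoxigenin-probe hybridization and EC50 calculated. Duplicate wells.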

[3] = Cytotoxicity against human Akata cells after 7 days by Cell-Titer Glo assay; format: cell-based; outline: as §1
[4] = Antiviral activity against HHV-6A infected in human HSB2 cells assessed as reduction in viral DNA after 7 days by hybridization assay; format: functional, cell-based, Human herpesvirus 6A; details: Human betaherpesvirus 6A, HSB2, 168 h; outline: as §2
Human gammaherpesvirus 8 = test: Antiviral activity against HHV-8 infected in human BCBL1 cells assessed as reduction in viral DNA after 7 days by qPCR analysis; format: functional, organism-based; details: Human gammaherpesvirus 8, BCBL1, 168 h
Outline: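 BCBL1 cells kept in RPMI 1640 with 10% FBS, penicillin, gentamycin and L-glutamine. Lytic infection induced with phorbol 12-myristate 13-acetate, then cells added to triplicate compound dilutions. Incubation 7 days at 37 °C in humidified CO2. EC50 is the concentration halving viral DNA accumulation.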

[5] = Cytotoxicity against human HSB2 cells after 7 days by Cell-Titer Glo assay; format: cell-based, CCRF-HSB-2; outline: as §1
[6] = Cytotoxicity against human MOLT3 cells after 7 days by Cell-Titer Glo assay; format: cell-based, MOLT-3; outline: as §1
Human alphaherpesvirus 1 = test: Antiviral activity against HSV-1 infected in human HFF cells assessed as reduction in cytopathic effect after 3 days by crystal violet staining; format: functional, organism-based; details: Human alphaherpesvirus 1, HFF, 72 h
Outline: (§3)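 Compound diluted over HFF monolayers, then HSV-1 (E-377) or HSV-2 (MS) added at MOI about 0.01 PFU/cell. Held 3 days in humidified 5% CO2. Stained 4 h with 0.1% crystal violet in formalin, rinsed, dried 24 h, and absorbance read at 595 nm. EC50 is 50% CPE reduction. Duplicate wells.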

Human gammaherpesvirus 4 = test: Antiviral activity against EBV Akata infected in human Akata cells assessed as reduction in viral DNA after 72 hrs by hybridization assay; format: functional, organism-based; details: human gammaherpesvirus 4, Akata
Outline: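 Akata cells kept in RPMI 1640 with 10% FBS, L-glutamine, penicillin and gentamicin. Latent infection was switched to productive by adding goat anti-human IgG, and cells were seeded into compound dilutions made in growth medium. After 72 h the DNA was denatured and blotted onto nylon membrane. Viral DNA was measured with a digoxigenin-labeled probe plus anti-hapten antibody. EC50 is the concentration halving viral DNA. Duplicate wells.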

[7] = Cytotoxicity against human HFF cells after 3 to 8 days by crystal voilet staining; format: cell-based
Outline: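 Uninfected HFF cells exposed to the same concentrations as in the CPE assays (3 days for HSV, 7 for VZV, […]). Stained with crystal violet. CC50 is the concentration reducing cell number by 50%. Duplicate wells.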

Human alphaherpesvirus 3 = test: Antiviral activity against VZV infected in human HFF cells assessed as reduction in cytopathic effect after 7 days by crystal violet staining; format: functional, organism-based; details: Human alphaherpesvirus 3, HFF, 168 h
Human alphaherpesvirus 2 = test: Antiviral activity against HSV-2 infected in human HFF cells assessed as reduction in cytopathic effect after 3 days by crystal violet staining; format: functional, organism-based; details: Human alphaherpesvirus 2, HFF, 72 h; outline: as §3

SMILES: Nc1nc(NC2CCCC2)c2ncn(/C=C3/CC3(CO)CO)c2n1
- CC50 at 168 h [1]: 71.7 µM
- IC50 (Human betaherpesvirus 5): > 60 µM
- IC50 [2]: > 20 µM
- CC50 at 168 h [3]: > 20 µM
- IC50 [4]: > 20 µM
- IC50 (Human gammaherpesvirus 8): 63 µM
- CC50 at 168 h [5]: > 20 µM
- CC50 at 168 h [6]: > 20 µM
- IC50 (Human alphaherpesvirus 1): > 60 µM
- IC50 (Human gammaherpesvirus 4): > 20 µM
- CC50 [7]: > 300 µM
- IC50 (Human alphaherpesvirus 3): > 60 µM
- IC50 (Human alphaherpesvirus 2): > 60 µM

SMILES: CNc1nc(N)nc2c1ncn2/C=C1/CC1(CO)CO
- CC50 at 168 h [1]: 67 µM
- IC50 (Human betaherpesvirus 5): > 300 µM
- IC50 [2]: > 20 µM
- CC50 at 168 h [3]: > 24 µM
- IC50 [4]: > 20 µM
- IC50 (Human gammaherpesvirus 8): 62 µM
- CC50 at 168 h [5]: > 20 µM
- CC50 at 168 h [6]: > 20 µM
- IC50 (Human alphaherpesvirus 1): > 300 µM
- IC50 (Human gammaherpesvirus 4): > 24 µM
- CC50 [7]: 265 µM
- IC50 (Human alphaherpesvirus 3): > 300 µM
- IC50 (Human alphaherpesvirus 2): > 300 µM

SMILES: CCCCOc1nc(N)nc2c1ncn2/C=C1/CC1(CO)CO
- CC50 at 168 h [1]: > 20 µM
- IC50 (Human betaherpesvirus 5): 1.6 µM
- IC50 [2]: 3.2 µM
- CC50 at 168 h [3]: > 20 µM
- IC50 [4]: > 20 µM
- IC50 (Human gammaherpesvirus 8): > 20 µM
- CC50 at 168 h [5]: > 20 µM
- CC50 at 168 h [6]: > 20 µM
- IC50 (Human alphaherpesvirus 1): > 300 µM
- IC50 (Human gammaherpesvirus 4): 1.6 µM
- CC50 [7]: > 300 µM
- IC50 (Human alphaherpesvirus 3): > 100 µM
- IC50 (Human alphaherpesvirus 2): > 300 µM

SMILES: CCCSc1nc(N)nc2c1ncn2/C=C1/CC1(CO)CO
- CC50 at 168 h [1]: > 20 µM
- IC50 (Human betaherpesvirus 5): 42 µM
- IC50 [2]: 14.3 µM
- CC50 at 168 h [3]: > 20 µM
- IC50 [4]: 63 µM
- IC50 (Human gammaherpesvirus 8): > 20 µM
- CC50 at 168 h [5]: 98 µM
- CC50 at 168 h [6]: > 20 µM
- IC50 (Human alphaherpesvirus 1): > 300 µM
- IC50 (Human gammaherpesvirus 4): > 20 µM
- CC50 [7]: > 300 µM
- IC50 (Human alphaherpesvirus 3): > 300 µM
- IC50 (Human alphaherpesvirus 2): > 300 µM

SMILES: Nc1nc(OCc2ccccc2)c2ncn(/C=C3/CC3(CO)CO)c2n1
- CC50 at 168 h [1]: > 20 µM
- IC50 (Human betaherpesvirus 5): 45 µM
- IC50 [2]: > 20 µM
- CC50 at 168 h [3]: > 20 µM
- IC50 [4]: > 20 µM
- IC50 (Human gammaherpesvirus 8): > 20 µM
- CC50 at 168 h [5]: > 20 µM
- CC50 at 168 h [6]: > 20 µM
- IC50 (Human alphaherpesvirus 1): > 300 µM
- IC50 (Human gammaherpesvirus 4): > 20 µM
- CC50 [7]: > 300 µM
- IC50 (Human alphaherpesvirus 3): 53 µM
- IC50 (Human alphaherpesvirus 2): > 300 µM

SMILES: CCCCCCCCSc1nc(N)nc2c1ncn2/C=C1/CC1(CO)CO
- CC50 at 168 h [1]: > 20 µM
- IC50 (Human betaherpesvirus 5): 20 µM
- IC50 [2]: 11 µM
- CC50 at 168 h [3]: > 20 µM
- IC50 [4]: > 20 µM
- IC50 (Human gammaherpesvirus 8): > 20 µM
- CC50 at 168 h [5]: 60 µM
- CC50 at 168 h [6]: > 20 µM
- IC50 (Human alphaherpesvirus 1): > 300 µM
- IC50 (Human gammaherpesvirus 4): > 20 µM
- CC50 [7]: > 300 µM
- IC50 (Human alphaherpesvirus 3): > 60 µM
- IC50 (Human alphaherpesvirus 2): > 300 µM

SMILES: CCCCSc1nc(N)nc2c1ncn2/C=C1/CC1(CO)CO
- CC50 at 168 h [1]: > 20 µM
- IC50 (Human betaherpesvirus 5): > 50 µM
- IC50 [2]: 7 µM
- CC50 at 168 h [3]: > 20 µM
- IC50 [4]: 75 µM
- IC50 (Human gammaherpesvirus 8): > 20 µM
- CC50 at 168 h [5]: 89 µM
- CC50 at 168 h [6]: > 20 µM
- IC50 (Human alphaherpesvirus 1): > 300 µM
- IC50 (Human gammaherpesvirus 4): 2.5 µM
- CC50 [7]: > 300 µM
- IC50 (Human alphaherpesvirus 3): > 300 µM
- IC50 (Human alphaherpesvirus 2): > 300 µM

SMILES: Nc1nc2c(ncn2/C=C2/CC2(CO)CO)c(=O)[nH]1 [FILOCICLOVIR]
- CC50 at 168 h [1]: > 20 µM
- IC50 (Human betaherpesvirus 5): 1.4 µM
- IC50 [2]: 8 µM
- CC50 at 168 h [3]: > 20 µM
- IC50 [4]: 1.3 µM
- IC50 (Human gammaherpesvirus 8): 3 µM
- CC50 at 168 h [5]: > 20 µM
- CC50 at 168 h [6]: > 20 µM
- IC50 (Human alphaherpesvirus 1): > 100 µM
- IC50 (Human gammaherpesvirus 4): 45 µM
- CC50 [7]: > 300 µM
- IC50 (Human alphaherpesvirus 3): > 100 µM
- IC50 (Human alphaherpesvirus 2): > 100 µM

SMILES: CCOc1nc(N)nc2c1ncn2/C=C1/CC1(CO)CO
- CC50 at 168 h [1]: > 20 µM
- IC50 (Human betaherpesvirus 5): 1.6 µM
- IC50 [2]: 11.2 µM
- CC50 at 168 h [3]: > 20 µM
- IC50 [4]: > 20 µM
- IC50 (Human gammaherpesvirus 8): > 20 µM
- CC50 at 168 h [5]: > 20 µM
- CC50 at 168 h [6]: > 20 µM
- IC50 (Human alphaherpesvirus 1): > 300 µM
- IC50 (Human gammaherpesvirus 4): 11.9 µM
- CC50 [7]: > 300 µM
- IC50 (Human alphaherpesvirus 3): > 100 µM
- IC50 (Human alphaherpesvirus 2): > 300 µM

SMILES: COc1nc(N)nc2nc[nH]c12
- CC50 at 168 h [1]: 51 µM
- IC50 (Human betaherpesvirus 5): 2.8 µM
- IC50 [2]: > 20 µM
- CC50 at 168 h [3]: > 20 µM
- IC50 [4]: > 20 µM
- IC50 (Human gammaherpesvirus 8): 13 µM
- CC50 at 168 h [5]: > 20 µM
- CC50 at 168 h [6]: > 20 µM
- IC50 (Human alphaherpesvirus 1): > 300 µM
- IC50 (Human gammaherpesvirus 4): 1 µM
- CC50 [7]: 171 µM
- IC50 (Human alphaherpesvirus 3): 7.4 µM
- IC50 (Human alphaherpesvirus 2): > 300 µM

SMILES: Nc1nc(OCC(F)(F)F)c2ncn(/C=C3/CC3(CO)CO)c2n1
- CC50 at 168 h [1]: > 20 µM
- IC50 (Human betaherpesvirus 5): 5.6 µM
- IC50 [2]: 8.9 µM
- CC50 at 168 h [3]: > 20 µM
- IC50 [4]: > 20 µM
- IC50 (Human gammaherpesvirus 8): 19 µM
- CC50 at 168 h [5]: > 20 µM
- CC50 at 168 h [6]: > 20 µM
- IC50 (Human alphaherpesvirus 1): > 300 µM
- IC50 (Human gammaherpesvirus 4): 1.4 µM
- CC50 [7]: > 300 µM
- IC50 (Human alphaherpesvirus 3): > 300 µM
- IC50 (Human alphaherpesvirus 2): > 300 µM

SMILES: CC(C)Sc1nc(N)nc2c1ncn2/C=C1/CC1(CO)CO
- CC50 at 168 h [1]: > 20 µM
- IC50 (Human betaherpesvirus 5): 4 µM
- IC50 [2]: 7.5 µM
- CC50 at 168 h [3]: > 20 µM
- IC50 [4]: 70 µM
- IC50 (Human gammaherpesvirus 8): > 20 µM
- CC50 at 168 h [5]: 94 µM
- CC50 at 168 h [6]: > 20 µM
- IC50 (Human alphaherpesvirus 1): > 300 µM
- IC50 (Human gammaherpesvirus 4): 3.1 µM
- CC50 [7]: > 300 µM
- IC50 (Human alphaherpesvirus 3): > 60 µM
- IC50 (Human alphaherpesvirus 2): > 300 µM

SMILES: CCCCCOc1nc(N)nc2c1ncn2/C=C1/CC1(CO)CO
- CC50 at 168 h [1]: > 20 µM
- IC50 (Human betaherpesvirus 5): 0.5 µM
- IC50 [2]: > 20 µM
- CC50 at 168 h [3]: > 20 µM
- IC50 [4]: > 20 µM
- IC50 (Human gammaherpesvirus 8): > 20 µM
- CC50 at 168 h [5]: > 20 µM
- CC50 at 168 h [6]: > 20 µM
- IC50 (Human alphaherpesvirus 1): > 300 µM
- IC50 (Human gammaherpesvirus 4): 0.5 µM
- CC50 [7]: 259 µM
- IC50 (Human alphaherpesvirus 3): > 60 µM
- IC50 (Human alphaherpesvirus 2): > 300 µM

From ChEMBL document CHEMBL2034823, “Synthesis and antiviral activity of certain second generation methylenecyclopropane nucleosides” (Bioorg Med Chem, 2012)
